# Laboratory results: article PMC5532717 (ACS Central Science, 2017)
# pIC50: −log10 of the molar value.
# Tests used:
# Format in all cases: biochemical
# human β-glucosidase GBA1 = biological target: T1, human β-glucosidase GBA1 (Homo sapiens, UniProt P04062, R534H); experiment: In vitro apparent IC50, recombinant GBA1
# T1 sequence (P04062 40-536 R534H): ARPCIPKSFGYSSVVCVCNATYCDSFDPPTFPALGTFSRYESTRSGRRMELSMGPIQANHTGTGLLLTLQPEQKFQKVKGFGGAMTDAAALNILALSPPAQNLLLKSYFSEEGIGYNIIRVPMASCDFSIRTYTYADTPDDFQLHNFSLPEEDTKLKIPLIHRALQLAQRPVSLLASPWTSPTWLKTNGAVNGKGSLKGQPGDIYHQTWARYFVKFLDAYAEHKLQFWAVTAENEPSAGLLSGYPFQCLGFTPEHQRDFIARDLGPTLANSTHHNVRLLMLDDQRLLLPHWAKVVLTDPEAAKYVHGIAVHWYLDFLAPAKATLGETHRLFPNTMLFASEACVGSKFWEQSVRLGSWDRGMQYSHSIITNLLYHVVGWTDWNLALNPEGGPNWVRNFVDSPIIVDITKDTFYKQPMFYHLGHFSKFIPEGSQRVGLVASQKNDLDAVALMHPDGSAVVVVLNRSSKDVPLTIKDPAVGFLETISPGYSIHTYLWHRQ
# Summary of the method: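 Recombinant human GBA1 (Cerezyme) preincubated with a range of test compound concentrations for 30 min at 37 °C, then added to 4-MU-Glc substrate mixture to measure residual activity. Reaction quenched with 1 M NaOH–glycine (pH 10.3); 4-MU fluorescence read at λEX 366 / λEM 445 nm. Apparent IC50 is the mean of three technical replicates.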
# GAA = GAA (Mus musculus, UniProt P70699); experiment: Competitive ABPP against probe 13 in mouse gastrointestinal lysate; details: mouse intestine lysate, 1 h at 37 °C
# Summary of the method: (§1)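 Mixed mouse duodenum, jejunum and ileum homogenates were made in 25 mM potassium phosphate pH 6.5 with protease inhibitors (40 μg protein). Held 5 min on ice in McIlvaine buffer pH 4 or 7. Incubated 1 h at 37 °C with test compound (final 150 to 0.005 μM, plus 0), then probe 13 for 30 min at 37 °C. Boiled in Laemmli buffer, 10% SDS–PAGE, Cy5 fluorescence scan.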
# [1] = biological target: T2, lactase-phlorizin hydrolase (LPH) (Mus musculus, UniProt F8VPT3); experiment: as above; details: mouse intestine lysate, 1 h at 37 °C
# T2 sequence (F8VPT3 869-1931 limits assumed): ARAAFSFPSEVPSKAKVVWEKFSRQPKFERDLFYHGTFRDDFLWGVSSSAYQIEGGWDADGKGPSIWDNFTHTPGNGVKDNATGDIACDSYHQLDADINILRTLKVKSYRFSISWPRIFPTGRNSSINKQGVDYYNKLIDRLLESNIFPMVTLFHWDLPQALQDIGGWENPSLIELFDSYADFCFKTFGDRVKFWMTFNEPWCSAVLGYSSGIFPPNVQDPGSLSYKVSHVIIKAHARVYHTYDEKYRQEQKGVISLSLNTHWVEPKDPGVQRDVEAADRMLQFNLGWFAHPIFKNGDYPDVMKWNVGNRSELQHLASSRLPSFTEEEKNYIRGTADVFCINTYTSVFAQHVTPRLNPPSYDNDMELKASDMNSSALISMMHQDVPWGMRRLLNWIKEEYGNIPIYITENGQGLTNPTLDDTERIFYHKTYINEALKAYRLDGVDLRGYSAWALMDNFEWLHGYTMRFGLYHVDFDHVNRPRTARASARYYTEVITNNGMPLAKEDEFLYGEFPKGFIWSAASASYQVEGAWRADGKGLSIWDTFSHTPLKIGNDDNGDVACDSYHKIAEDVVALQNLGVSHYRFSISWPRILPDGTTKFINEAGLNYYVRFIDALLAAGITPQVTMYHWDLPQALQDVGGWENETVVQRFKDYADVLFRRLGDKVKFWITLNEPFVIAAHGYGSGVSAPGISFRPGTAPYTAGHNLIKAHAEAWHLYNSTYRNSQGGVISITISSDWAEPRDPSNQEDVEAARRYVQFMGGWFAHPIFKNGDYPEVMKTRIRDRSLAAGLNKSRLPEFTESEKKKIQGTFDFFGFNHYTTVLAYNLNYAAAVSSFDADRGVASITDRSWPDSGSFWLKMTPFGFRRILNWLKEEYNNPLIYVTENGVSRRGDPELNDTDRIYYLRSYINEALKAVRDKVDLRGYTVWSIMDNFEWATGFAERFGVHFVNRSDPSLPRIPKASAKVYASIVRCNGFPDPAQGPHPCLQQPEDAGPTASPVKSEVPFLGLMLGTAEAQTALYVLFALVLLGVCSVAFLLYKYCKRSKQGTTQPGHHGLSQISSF
# Summary of the method: as §1
# GBA1 = biological target: T3, GBA1 (Mus musculus, UniProt P17439); experiment: as above; details: mouse intestine lysate, 1 h at 37 °C
# T3 sequence (P17439 20-515): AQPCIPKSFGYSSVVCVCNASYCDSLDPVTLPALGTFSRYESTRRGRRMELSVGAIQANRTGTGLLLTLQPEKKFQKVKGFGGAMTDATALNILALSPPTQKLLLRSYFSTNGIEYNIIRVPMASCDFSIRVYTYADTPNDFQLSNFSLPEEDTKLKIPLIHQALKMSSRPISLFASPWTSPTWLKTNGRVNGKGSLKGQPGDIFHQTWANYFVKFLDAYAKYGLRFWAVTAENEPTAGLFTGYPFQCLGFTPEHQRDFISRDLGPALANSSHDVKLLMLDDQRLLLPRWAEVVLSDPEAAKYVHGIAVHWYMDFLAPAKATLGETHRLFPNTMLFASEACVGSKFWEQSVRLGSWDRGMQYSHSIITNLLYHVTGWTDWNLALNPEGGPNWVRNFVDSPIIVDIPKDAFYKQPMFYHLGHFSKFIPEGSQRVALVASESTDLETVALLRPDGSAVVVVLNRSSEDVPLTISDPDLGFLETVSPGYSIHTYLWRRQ
# Summary of the method: as §1
# Sequence of GAA (P70699 70-953): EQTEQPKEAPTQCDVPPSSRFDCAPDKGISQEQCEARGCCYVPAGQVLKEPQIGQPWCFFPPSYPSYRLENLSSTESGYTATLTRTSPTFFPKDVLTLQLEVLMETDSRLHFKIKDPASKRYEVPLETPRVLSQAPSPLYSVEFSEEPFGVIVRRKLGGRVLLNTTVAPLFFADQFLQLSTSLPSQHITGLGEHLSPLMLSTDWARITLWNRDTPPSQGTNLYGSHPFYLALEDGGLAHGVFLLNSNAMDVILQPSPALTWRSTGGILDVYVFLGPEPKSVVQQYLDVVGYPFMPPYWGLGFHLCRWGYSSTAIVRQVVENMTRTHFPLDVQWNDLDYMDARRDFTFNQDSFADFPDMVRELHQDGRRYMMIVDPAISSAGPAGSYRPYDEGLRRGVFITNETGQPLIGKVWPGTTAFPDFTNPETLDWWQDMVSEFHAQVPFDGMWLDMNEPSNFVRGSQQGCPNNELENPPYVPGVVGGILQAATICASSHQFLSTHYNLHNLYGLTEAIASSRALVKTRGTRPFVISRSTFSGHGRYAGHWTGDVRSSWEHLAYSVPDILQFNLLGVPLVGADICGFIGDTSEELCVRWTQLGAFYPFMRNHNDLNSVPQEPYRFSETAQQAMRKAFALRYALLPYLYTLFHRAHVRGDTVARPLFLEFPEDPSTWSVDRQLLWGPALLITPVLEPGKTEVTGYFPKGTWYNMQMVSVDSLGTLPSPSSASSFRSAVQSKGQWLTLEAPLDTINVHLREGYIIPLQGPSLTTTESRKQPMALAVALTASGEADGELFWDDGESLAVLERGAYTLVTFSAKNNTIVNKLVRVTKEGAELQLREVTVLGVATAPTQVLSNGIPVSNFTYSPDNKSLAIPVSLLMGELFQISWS
compound,measurement,setting,value
"O=S1(=O)O[C@@H]2[C@H](O)[C@@H](O)[C@H](O)[C@@H](CO)[C@@H]2O1 [Compound 5, 1,6-epi-cyclophellitol cyclosulfate]",pIC50,human β-glucosidase GBA1,< 4.00
same,inhibition of probe 13 labeling of GAA,GAA,inhibited
same,competition of off-target probe 13 labeling of LPH,[1],not outcompeted
same,competition of off-target probe 13 labeling of GBA1,GBA1,not outcompeted
